From ChEMBL document CHEMBL1154183, “Structure-based optimization of potent and selective inhibitors of the tyrosine kinase erythropoietin producing human hepatocellular carcinoma receptor B4 (EphB4)” (J Med Chem, 2009)
Blank lines part the entries; values can stand above or below the compound they belong to.

Columns and labels:
[1] = target: Mitogen-activated protein kinase 14 (Homo sapiens) (UniProt Q16539); experiment: Inhibition of p38alpha assessed as remaining enzyme activity at 3 uM relative to DMSO
Sequence of Mitogen-activated protein kinase 14 (Homo sapiens) (Q16539 whole entry): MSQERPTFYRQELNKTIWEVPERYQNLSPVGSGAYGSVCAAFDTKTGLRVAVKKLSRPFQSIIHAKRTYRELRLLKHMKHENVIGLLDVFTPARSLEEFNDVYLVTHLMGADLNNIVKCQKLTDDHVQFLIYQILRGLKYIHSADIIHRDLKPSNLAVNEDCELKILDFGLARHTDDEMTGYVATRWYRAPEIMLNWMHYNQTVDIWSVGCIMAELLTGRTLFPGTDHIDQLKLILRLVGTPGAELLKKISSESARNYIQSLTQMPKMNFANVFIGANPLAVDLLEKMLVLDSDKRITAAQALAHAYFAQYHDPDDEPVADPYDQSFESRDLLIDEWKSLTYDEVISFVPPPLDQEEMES

[2] = target: Serine/threonine-protein kinase 26 (Homo sapiens) (UniProt Q9P289); experiment: Inhibition of MST4 assessed as remaining enzyme activity at 3 uM relative to DMSO
Sequence of Serine/threonine-protein kinase 26 (Homo sapiens) (Q9P289 2-416 limits assumed): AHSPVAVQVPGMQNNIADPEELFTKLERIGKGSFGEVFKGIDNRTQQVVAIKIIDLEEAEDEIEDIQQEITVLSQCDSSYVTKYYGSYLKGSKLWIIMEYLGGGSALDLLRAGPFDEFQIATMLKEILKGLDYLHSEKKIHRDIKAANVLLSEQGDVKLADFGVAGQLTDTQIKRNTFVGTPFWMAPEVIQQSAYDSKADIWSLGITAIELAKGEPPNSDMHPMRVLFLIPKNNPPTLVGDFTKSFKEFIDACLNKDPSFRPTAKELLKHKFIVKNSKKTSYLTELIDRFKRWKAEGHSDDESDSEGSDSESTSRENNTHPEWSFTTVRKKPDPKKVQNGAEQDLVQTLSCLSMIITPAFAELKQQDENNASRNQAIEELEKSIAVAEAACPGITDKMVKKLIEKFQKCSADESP
Summary of the method: (§1)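 Radiometric kinase assay run robotically at room temperature for 30 min. Contained 10 mM magnesium acetate and [γ-33P]ATP (800 cpm/pmol) at 5, 20 or 50 μM, chosen per kinase to be at or below its ATP Km. Reactions were started with MgATP, stopped with orthophosphoric acid and spotted onto P81 filters. Result is mean % activity of duplicates at one inhibitor concentration versus DMSO control.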

[3] = target: Insulin receptor (Homo sapiens) (UniProt P06213); experiment: Inhibition of histidine-tagged IR assessed as remaining enzyme activity at 3 uM relative to DMSO
[4] = target: Mitogen-activated protein kinase 12 (Homo sapiens) (UniProt P53778); experiment: Inhibition of p38-gamma assessed as remaining enzyme activity at 3 uM relative to DMSO
Sequence of Mitogen-activated protein kinase 12 (Homo sapiens) (P53778 whole entry): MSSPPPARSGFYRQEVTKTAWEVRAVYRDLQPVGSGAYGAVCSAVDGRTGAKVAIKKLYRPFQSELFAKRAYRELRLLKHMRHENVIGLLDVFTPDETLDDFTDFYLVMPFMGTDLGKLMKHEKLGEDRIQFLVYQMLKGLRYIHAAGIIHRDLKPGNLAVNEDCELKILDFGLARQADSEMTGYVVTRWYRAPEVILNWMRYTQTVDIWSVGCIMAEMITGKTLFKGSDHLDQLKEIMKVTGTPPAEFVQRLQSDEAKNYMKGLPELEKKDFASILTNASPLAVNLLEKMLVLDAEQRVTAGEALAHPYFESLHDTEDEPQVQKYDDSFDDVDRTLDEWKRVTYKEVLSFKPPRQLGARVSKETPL

[5] = target: Mitogen-activated protein kinase 13 (Homo sapiens) (UniProt O15264); experiment: Inhibition of p38delta assessed as remaining enzyme activity at 3 uM relative to DMSO
Sequence of Mitogen-activated protein kinase 13 (Homo sapiens) (O15264 whole entry): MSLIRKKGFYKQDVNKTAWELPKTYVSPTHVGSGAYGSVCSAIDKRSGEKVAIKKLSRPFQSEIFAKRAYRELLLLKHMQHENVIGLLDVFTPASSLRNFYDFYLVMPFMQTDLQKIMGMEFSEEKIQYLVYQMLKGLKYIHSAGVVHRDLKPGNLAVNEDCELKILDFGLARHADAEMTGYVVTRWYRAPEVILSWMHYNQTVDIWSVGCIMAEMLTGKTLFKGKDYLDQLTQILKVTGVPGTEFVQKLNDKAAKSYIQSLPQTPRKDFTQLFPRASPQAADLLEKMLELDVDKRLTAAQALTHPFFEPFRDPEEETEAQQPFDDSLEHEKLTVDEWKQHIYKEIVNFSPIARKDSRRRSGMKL

[6] = target: Misshapen-like kinase 1 (Homo sapiens) (UniProt Q8N4C8); experiment: Inhibition of MINK1 assessed as remaining enzyme activity at 3 uM relative to DMSO; summary of the method: as §1
Sequence of Misshapen-like kinase 1 (Homo sapiens) (Q8N4C8 whole entry, looked up): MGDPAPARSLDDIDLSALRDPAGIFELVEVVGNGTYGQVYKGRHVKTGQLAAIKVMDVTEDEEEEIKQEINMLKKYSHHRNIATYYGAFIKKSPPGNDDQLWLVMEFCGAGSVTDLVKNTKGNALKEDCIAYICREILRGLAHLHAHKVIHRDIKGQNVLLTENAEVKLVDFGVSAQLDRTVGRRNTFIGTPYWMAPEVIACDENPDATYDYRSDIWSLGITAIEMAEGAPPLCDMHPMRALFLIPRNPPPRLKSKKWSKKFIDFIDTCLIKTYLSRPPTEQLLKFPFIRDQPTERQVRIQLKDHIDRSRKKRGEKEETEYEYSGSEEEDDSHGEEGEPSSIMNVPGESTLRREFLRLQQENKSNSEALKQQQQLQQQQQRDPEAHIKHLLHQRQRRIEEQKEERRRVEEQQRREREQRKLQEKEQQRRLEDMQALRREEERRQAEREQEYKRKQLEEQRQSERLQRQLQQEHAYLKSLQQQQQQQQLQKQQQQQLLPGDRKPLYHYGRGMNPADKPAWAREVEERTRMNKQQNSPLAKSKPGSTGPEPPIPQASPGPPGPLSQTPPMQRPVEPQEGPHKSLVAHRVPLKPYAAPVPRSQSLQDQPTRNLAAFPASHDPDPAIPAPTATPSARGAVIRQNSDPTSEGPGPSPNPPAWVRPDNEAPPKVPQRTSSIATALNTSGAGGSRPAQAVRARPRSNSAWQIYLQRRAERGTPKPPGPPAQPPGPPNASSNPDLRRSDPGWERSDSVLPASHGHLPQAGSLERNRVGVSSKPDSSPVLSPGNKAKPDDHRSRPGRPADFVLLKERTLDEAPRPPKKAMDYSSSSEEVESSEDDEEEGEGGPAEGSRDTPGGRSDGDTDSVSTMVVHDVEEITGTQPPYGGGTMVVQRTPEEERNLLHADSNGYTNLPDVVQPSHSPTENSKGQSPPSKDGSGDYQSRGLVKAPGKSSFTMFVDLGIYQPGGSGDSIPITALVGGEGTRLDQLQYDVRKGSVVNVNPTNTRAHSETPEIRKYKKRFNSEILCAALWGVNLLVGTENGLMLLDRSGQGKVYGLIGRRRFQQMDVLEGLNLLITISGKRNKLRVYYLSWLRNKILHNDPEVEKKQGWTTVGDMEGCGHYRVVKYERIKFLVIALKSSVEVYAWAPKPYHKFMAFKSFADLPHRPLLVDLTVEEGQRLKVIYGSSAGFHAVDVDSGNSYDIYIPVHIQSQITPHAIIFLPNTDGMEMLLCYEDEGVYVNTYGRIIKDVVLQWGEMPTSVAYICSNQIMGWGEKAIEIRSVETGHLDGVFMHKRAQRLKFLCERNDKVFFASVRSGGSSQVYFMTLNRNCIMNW

[7] = Inhibition of PKA assessed as remaining enzyme activity at 3 uM relative to DMSO; summary of the method: as §1
[8] = target: Myosin light chain kinase, smooth muscle (Homo sapiens) (UniProt Q15746); experiment: Inhibition of SmMLCK assessed as remaining enzyme activity at 3 uM relative to DMSO
[9] = target: Tyrosine-protein kinase SYK (Homo sapiens) (UniProt P43405); experiment: Inhibition of SYK assessed as remaining enzyme activity at 3 uM relative to DMSO
[10] = target: Serine/threonine-protein kinase STK11 (Homo sapiens) (UniProt Q15831); experiment: Inhibition of LKB1 assessed as remaining enzyme activity at 3 uM relative to DMSO; summary of the method: as §1
[11] = target: Serine/threonine-protein kinase N2 (Homo sapiens) (UniProt Q16513); experiment: Inhibition of PRK2 assessed as remaining enzyme activity at 3 uM relative to DMSO
[12] = target: Calcium/calmodulin-dependent protein kinase type 1 (Homo sapiens) (UniProt Q14012); experiment: Inhibition of CAMK1 assessed as remaining enzyme activity at 3 uM relative to DMSO
[13] = target: Casein kinase I isoform alpha (Homo sapiens) (UniProt P48729); experiment: Inhibition of CK1 assessed as remaining enzyme activity at 3 uM relative to DMSO
Sequence of Casein kinase I isoform alpha (Homo sapiens) (P48729 whole entry, looked up, canonical isoform): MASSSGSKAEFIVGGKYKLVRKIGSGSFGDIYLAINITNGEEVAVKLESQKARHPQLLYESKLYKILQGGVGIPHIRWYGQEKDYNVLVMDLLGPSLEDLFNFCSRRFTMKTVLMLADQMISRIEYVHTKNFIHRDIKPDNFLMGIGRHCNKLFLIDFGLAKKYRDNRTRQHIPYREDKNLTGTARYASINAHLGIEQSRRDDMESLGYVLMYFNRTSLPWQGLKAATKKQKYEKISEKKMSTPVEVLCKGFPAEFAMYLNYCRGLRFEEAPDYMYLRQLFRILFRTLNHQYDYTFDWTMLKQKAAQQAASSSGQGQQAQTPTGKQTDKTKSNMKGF
Summary of the method: (§2)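 Dundee kinase panel, radiometric: [γ-33P]ATP (800 cpm/pmol) at 5, 20 or 50 μM, at or below each kinase's ATP Km; 10 mM magnesium acetate; robotic, room temperature, 30 min. Reactions started with MgATP, stopped with orthophosphoric acid, spotted onto P81 filters. Inhibitor tested at a single concentration; mean % activity of duplicates relative to DMSO control.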

[14] = target: Dual specificity tyrosine-phosphorylation-regulated kinase 3 (Homo sapiens) (UniProt O43781); experiment: Inhibition of DYRK3 assessed as remaining enzyme activity at 3 uM relative to DMSO; summary of the method: as §2
[15] = target: Receptor tyrosine-protein kinase erbB-4 (Homo sapiens) (UniProt Q15303); experiment: Inhibition of HER4 assessed as remaining enzyme activity at 1 uM relative to DMSO; summary of the method: as §2
[16] = target: Serine/threonine-protein kinase 26 (Homo sapiens) (UniProt Q9P289); experiment: Inhibition of MST4 assessed as remaining enzyme activity at 1 uM relative to DMSO; summary of the method: as §1
[17] = target: Insulin receptor-related protein (Homo sapiens) (UniProt P14616); experiment: Inhibition of IRR assessed as remaining enzyme activity at 1 uM relative to DMSO; summary of the method: as §2
[18] = target: Serine/threonine-protein kinase Nek2 (Homo sapiens) (UniProt P51955); experiment: Inhibition of NEK2alpha assessed as remaining enzyme activity at 1 uM relative to DMSO; summary of the method: as §1
[19] = target: Serine/threonine-protein kinase PAK 5 (Homo sapiens) (UniProt Q9P286); experiment: Inhibition of PAK5 assessed as remaining enzyme activity at 1 uM relative to DMSO; summary of the method: as §1
Sequence of Serine/threonine-protein kinase PAK 5 (Homo sapiens) (Q9P286 whole entry, looked up): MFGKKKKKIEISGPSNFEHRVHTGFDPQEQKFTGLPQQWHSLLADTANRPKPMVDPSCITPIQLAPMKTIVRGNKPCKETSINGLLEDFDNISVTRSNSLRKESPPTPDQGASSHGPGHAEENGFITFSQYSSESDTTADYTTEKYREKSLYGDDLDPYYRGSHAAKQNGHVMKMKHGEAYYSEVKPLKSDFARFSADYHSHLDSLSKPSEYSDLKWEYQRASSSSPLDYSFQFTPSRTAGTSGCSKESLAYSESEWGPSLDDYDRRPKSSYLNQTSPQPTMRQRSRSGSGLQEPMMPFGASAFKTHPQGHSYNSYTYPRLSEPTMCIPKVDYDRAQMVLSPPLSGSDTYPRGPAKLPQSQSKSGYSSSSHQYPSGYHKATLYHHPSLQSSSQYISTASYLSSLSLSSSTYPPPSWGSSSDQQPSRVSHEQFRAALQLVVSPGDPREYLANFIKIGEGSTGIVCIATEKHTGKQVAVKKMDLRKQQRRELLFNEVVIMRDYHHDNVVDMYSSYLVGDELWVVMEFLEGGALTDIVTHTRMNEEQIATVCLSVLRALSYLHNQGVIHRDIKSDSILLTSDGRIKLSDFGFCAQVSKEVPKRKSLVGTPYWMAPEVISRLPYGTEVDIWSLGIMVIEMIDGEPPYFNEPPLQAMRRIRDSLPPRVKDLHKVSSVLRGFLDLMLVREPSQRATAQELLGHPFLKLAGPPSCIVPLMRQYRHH

[20] = target: Misshapen-like kinase 1 (Homo sapiens) (UniProt Q8N4C8); experiment: Inhibition of MINK1 assessed as remaining enzyme activity at 1 uM relative to DMSO; summary of the method: as §1
[21] = target: Serine/threonine-protein kinase pim-2 (Homo sapiens) (UniProt Q9P1W9); experiment: Inhibition of PIM2 assessed as remaining enzyme activity at 1 uM relative to DMSO
Sequence of Serine/threonine-protein kinase pim-2 (Homo sapiens) (Q9P1W9 whole entry, looked up): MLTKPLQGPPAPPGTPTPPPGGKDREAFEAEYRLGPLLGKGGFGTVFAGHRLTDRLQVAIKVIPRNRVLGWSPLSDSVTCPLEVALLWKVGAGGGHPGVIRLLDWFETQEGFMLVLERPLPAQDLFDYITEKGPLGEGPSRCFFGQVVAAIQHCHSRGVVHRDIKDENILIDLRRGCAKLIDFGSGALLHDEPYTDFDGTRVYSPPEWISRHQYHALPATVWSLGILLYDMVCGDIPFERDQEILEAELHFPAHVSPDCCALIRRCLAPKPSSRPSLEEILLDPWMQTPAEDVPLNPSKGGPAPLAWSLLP

[22] = target: Serine/threonine-protein kinase Chk2 (Homo sapiens) (UniProt O96017); experiment: Inhibition of CHK2 assessed as remaining enzyme activity at 1 uM relative to DMSO; summary of the method: as §2
[23] = target: Ribosomal protein S6 kinase alpha-5 (Homo sapiens) (UniProt O75582); experiment: Inhibition of MSK1 assessed as remaining enzyme activity at 1 uM relative to DMSO
Summary of the method: (§3)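 Radiometric kinase assay run robotically at room temperature for 30 min, linear in time and enzyme. Conditions: 10 mM magnesium acetate, [γ-33P]ATP (800 cpm/pmol) at 5, 20 or 50 μM per kinase, at or below its ATP Km. Started with MgATP and stopped with orthophosphoric acid, then spotted on P81 filters. Reported as mean % activity of duplicates versus DMSO controls.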

[24] = target: Cyclin-G-associated kinase (Homo sapiens) (UniProt O14976); experiment: Binding affinity to GAK assessed as percentage of kinase remaining bound to the bead at 1 uM by T7 phage display based binding assay
Summary of the method: (§4)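 Competition binding assay run by a contract lab. Each kinase was expressed as a fusion to T7 phage, full-length for small kinases and catalytic domain for large ones. Phage were mixed with an immobilized known kinase inhibitor on streptavidin magnetic beads and with test compound at a single 1 μM. Kinase/phage still bound to the beads was quantified by qPCR and expressed as % of DMSO control.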

[25] = target: Ephrin type-B receptor 6 (Homo sapiens) (UniProt O15197); experiment: Binding affinity to EPHB6 assessed as percentage of kinase remaining bound to the bead at 1 uM by T7 phage display based binding assay; summary of the method: as §4
[26] = target: Discoidin domain-containing receptor 2 (Homo sapiens) (UniProt Q16832); experiment: Binding affinity to DDR2 assessed as percentage of kinase remaining bound to the bead at 1 uM by T7 phage display based binding assay; summary of the method: as §4
[27] = target: RAF proto-oncogene serine/threonine-protein kinase (Homo sapiens) (UniProt P04049); experiment: Binding affinity to RAF1 assessed as percentage of kinase remaining bound to the bead at 1 uM by T7 phage display based binding assay; summary of the method: as §4
[28] = target: Dual specificity tyrosine-phosphorylation-regulated kinase 2 (Homo sapiens) (UniProt Q92630); experiment: Inhibition of DYRK2 assessed as remaining enzyme activity at 1 uM relative to DMSO; summary of the method: as §3
[29] = target: Fibroblast growth factor receptor 1 (Homo sapiens) (UniProt P11362); experiment: Inhibition of FGF-R1 assessed as remaining enzyme activity at 1 uM relative to DMSO; summary of the method: as §2
Sequence of Fibroblast growth factor receptor 1 (Homo sapiens) (P11362 22-822 limits assumed): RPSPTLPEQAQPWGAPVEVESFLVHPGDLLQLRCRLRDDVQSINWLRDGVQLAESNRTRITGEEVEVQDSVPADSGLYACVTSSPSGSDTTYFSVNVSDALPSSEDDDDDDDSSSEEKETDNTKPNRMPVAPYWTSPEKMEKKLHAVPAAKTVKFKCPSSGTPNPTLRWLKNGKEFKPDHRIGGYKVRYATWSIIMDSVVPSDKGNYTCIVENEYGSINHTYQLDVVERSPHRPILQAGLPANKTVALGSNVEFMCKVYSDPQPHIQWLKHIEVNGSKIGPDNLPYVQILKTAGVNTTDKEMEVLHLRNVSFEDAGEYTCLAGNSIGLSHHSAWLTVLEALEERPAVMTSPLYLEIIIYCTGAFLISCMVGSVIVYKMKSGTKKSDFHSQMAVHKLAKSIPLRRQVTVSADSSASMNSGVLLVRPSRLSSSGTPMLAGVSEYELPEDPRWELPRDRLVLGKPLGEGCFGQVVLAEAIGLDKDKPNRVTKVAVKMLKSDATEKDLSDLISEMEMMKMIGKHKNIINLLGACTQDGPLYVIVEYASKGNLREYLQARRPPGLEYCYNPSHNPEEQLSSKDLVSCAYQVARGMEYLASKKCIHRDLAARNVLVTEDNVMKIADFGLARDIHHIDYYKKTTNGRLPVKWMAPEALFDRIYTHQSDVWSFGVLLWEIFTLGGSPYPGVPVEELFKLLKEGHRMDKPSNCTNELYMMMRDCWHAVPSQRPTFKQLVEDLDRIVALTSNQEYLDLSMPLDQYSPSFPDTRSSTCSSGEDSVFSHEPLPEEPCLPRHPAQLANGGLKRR

[30] = target: MAP kinase-interacting serine/threonine-protein kinase 2 (Homo sapiens) (UniProt Q9HBH9); experiment: Inhibition of MNK2 assessed as remaining enzyme activity at 1 uM relative to DMSO; summary of the method: as §1

- Activity [1]: 87%
- Activity [2]: 83%
- Activity [3]: 103%
- Activity [4]: 92%
- Activity [5]: 94%
- Activity [6]: 101%
- Activity [7]: 92%
- Activity [8]: 91%
- Activity [9]: 94%
- Activity [10]: 89%
- Activity [11]: 95%
- Activity [12]: 93%
- Activity [13]: 108%
- Activity [14]: 103%
Structure (SMILES): COc1ccccc1-n1c(-c2ccccc2C)cn2c3c(=O)[nH]c(=O)n(C)c3nc12

- Activity [15]: 32%
- Activity [16]: 78%
- Activity [17]: 100%
- Activity [18]: 123%
- Activity [19]: 94%
- Activity [20]: 102%
- Activity [21]: 93%
- Activity [22]: 90%
- Activity [23]: 95%
- Activity [24]: 49%
- Activity [25]: 32%
- Activity [26]: 21%
- Activity [27]: 14%
- Activity [28]: 86%
- Activity [29]: 62%
- Activity [30]: 74%
Structure (SMILES): COc1ccccc1-n1c(-c2cc(O)ccc2C)cn2c3c(=O)[nH]c(=O)n(C)c3nc12
